Measured values reported in ChEMBL document CHEMBL1145339, “N1-Benzoyl-N2-[1-(1-naphthyl)ethyl]-trans-1,2-diaminocyclohexanes: Development of 4-chlorophenylcarboxamide (calhex 231) as a new calcium sensing receptor ligand demonstrating potent calcilytic activity” (J Med Chem, 2006).
pIC50: −log10 of the molar value. Activity calls are given as the source filed them. The calls are words filed in the database; no cut-off is given here.

Experiments:
Assay type in all cases: functional, cell-based
[1] = molecular target: T1, Extracellular calcium-sensing receptor (Rattus norvegicus) (UniProt P48442); experiment: Activity at rat CaSR in CHO cells assessed as inhibition of calcium ion-induced [3H]inositol phosphate accumulation at 10 uM
T1 sequence (whole entry): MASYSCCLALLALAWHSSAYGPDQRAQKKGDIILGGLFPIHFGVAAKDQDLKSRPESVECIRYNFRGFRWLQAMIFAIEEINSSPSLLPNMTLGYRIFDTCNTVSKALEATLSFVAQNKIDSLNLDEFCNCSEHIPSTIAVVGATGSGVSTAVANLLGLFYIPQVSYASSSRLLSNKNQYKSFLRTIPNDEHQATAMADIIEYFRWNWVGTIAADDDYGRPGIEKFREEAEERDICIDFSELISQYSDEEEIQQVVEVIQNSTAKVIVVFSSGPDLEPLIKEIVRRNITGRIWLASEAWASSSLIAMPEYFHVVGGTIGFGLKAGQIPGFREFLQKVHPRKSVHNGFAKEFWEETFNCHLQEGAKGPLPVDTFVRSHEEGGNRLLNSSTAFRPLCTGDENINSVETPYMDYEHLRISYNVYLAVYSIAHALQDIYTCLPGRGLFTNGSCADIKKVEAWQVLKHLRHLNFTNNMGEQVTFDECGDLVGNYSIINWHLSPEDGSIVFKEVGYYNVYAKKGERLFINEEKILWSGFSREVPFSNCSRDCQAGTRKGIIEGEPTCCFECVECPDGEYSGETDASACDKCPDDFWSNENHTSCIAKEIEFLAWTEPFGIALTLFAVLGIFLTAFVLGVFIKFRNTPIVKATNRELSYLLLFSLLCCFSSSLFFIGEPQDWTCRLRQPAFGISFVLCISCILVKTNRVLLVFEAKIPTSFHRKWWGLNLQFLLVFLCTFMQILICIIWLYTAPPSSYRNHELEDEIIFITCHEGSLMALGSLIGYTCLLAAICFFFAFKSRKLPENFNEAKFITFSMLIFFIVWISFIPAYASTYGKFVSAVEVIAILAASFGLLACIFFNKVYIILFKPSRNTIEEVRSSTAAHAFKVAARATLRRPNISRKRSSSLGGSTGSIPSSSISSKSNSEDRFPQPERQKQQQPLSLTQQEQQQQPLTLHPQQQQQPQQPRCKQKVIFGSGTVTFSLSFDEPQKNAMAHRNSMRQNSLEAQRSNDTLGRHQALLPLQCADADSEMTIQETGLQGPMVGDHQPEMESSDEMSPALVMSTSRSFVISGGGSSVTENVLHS
Outline: (§1)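 CHO cells stably transfected with rat CaSR, grown in basal Ham's F-12 (0.3 mM Ca2+, 0.6 mM Mg2+). Overnight labelling with myo-[3H]inositol (0.5 µCi/mL). Cells washed, then 15 min at 37°C in basal medium with 10 mM LiCl, then 30 min at 37°C with 9 mM Ca2+ plus compound (10 mM ethanol stock diluted in medium). Reaction stopped with HClO4; [3H]IP isolated by ion exchange.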

[2] = molecular target: T1, Extracellular calcium-sensing receptor (Rattus norvegicus); experiment: Activity at rat CaSR in CHO cells assessed as inhibition of calcium ion-induced [3H]inositol phosphate accumulation at 1 uM; outline: as §1
[3] = molecular target: T2, Extracellular calcium-sensing receptor (Rattus norvegicus, UniProt P48442); experiment: Activity at rat CaSR in CHO cells assessed as inhibition of calcium ion-induced [3H]inositol phosphate accumulation; outline: as §1
T2 sequence (P48442 whole entry): T1 sequence (whole entry)

Structure (SMILES)	inhibition [1]	inhibition [2] [%]	pIC50 [3]
CC(N[C@H]1CCCC[C@@H]1NS(=O)(=O)c1ccc([N+](=O)[O-])cc1)c1ccc(-c2ccccc2)cc1 (relative stereo)	7%		
CC(N[C@@H]1CCCC[C@H]1NC(=O)c1cc2ccccc2[nH]1)c1cccc2ccccc12 (relative stereo)		33	
CC(N[C@@H]1CCCC[C@H]1NS(=O)(=O)c1ccc([N+](=O)[O-])cc1)c1ccc2ccccc2c1 (relative stereo)	20%	1	
CC(N[C@@H]1CCCC[C@H]1NC(=O)c1ccc(Cl)c(Cl)c1)c1cccc2ccccc12 (relative stereo)	103%	82	
CC(N[C@@H]1CCCC[C@H]1NS(=O)(=O)c1ccc(Cl)c(Cl)c1Cl)c1cccc2ccccc12 (relative stereo)	59%		
CC(N[C@@H]1CCCC[C@H]1NS(=O)(=O)c1ccc([N+](=O)[O-])cc1)c1cccc2ccccc12 (relative stereo)	56%		
C[C@H](N[C@H]1CCCC[C@@H]1NC(=O)c1ccc(OC(F)(F)F)cc1)c1cccc2ccccc12	inactive		
CC(C)(Cc1ccc2ccccc2c1)NC[C@@H](O)COc1cccc(Cl)c1C#N	87%	77	6.34
CC(N[C@@H]1CCCC[C@H]1NC(=O)Oc1ccccc1)c1cccc2ccccc12 (relative stereo)	1%		
CC(N[C@@H]1CCCC[C@H]1NC(=O)c1ccccn1)c1cccc2ccccc12 (relative stereo)	76%	35	
CC(N[C@@H]1CCCC[C@H]1NS(=O)(=O)c1ccc(Cl)c(Cl)c1)c1cccc2ccccc12 (relative stereo)	60%		
CC(N[C@@H]1CCCC[C@H]1NC(=O)c1ccc(Cl)cc1)c1cccc2ccccc12 (relative stereo)	106%	90	
CC(N[C@@H]1CCCC[C@H]1NS(=O)(=O)c1cccc(Cl)c1)c1cccc2ccccc12 (relative stereo)	60%		
CC(N[C@@H]1CCCC[C@H]1NC(=O)c1ccccc1C(F)(F)F)c1cccc2ccccc12 (relative stereo)		36	
CC(N[C@@H]1CCCC[C@H]1NC(=O)c1ccccc1Cl)c1cccc2ccccc12 (relative stereo)	68%	19	
CC(N[C@@H]1CCCC[C@H]1NS(=O)(=O)c1cccc(C(F)(F)F)c1)c1cccc2ccccc12 (relative stereo)	44%		
O=[N+]([O-])c1ccc(S(=O)(=O)N[C@@H]2CCCC[C@H]2NCc2cccc3ccccc23)cc1 (relative stereo)	6%	1	
CC(N[C@@H]1CCCC[C@H]1NC(=O)c1ccccc1)c1cccc2ccccc12 (relative stereo)	78%	33	
COc1ccc(OC)c(S(=O)(=O)N[C@@H]2CCCC[C@H]2NC(C)c2cccc3ccccc23)c1 (relative stereo)	0%		

More lines, now with the values ahead:

inhibition [1]	inhibition [2] [%]	pIC50 [3]	Structure (SMILES)
73%			CC(N[C@@H]1CCCC[C@H]1NS(=O)(=O)c1ccc(Cl)cc1)c1cccc2ccccc12 (some centres undefined)
inactive			C[C@H](N[C@@H]1CCCC[C@H]1NS(=O)(=O)c1ccc(OC(F)(F)F)cc1)c1cccc2ccccc12
78%	8	5.27	CC(N[C@@H]1CCCC[C@H]1NS(=O)(=O)c1ccc(OC(F)(F)F)cc1)c1cccc2ccccc12 (relative stereo)
62%	12	5.10	COc1ccc(S(=O)(=O)N[C@@H]2CCCC[C@H]2NC(C)c2cccc3ccccc23)cc1 (some centres undefined)
32%			C[C@@H](N[C@@H]1CCCC[C@H]1NS(=O)(=O)c1ccc(OC(F)(F)F)cc1)c1cccc2ccccc12
75%			CC(N[C@@H]1CCCC[C@H]1NS(=O)(=O)c1ccc(C(F)(F)F)cc1)c1cccc2ccccc12 (some centres undefined)
100%		6.60	C[C@@H](N[C@H]1CCCC[C@@H]1NC(=O)c1ccc(OC(F)(F)F)cc1)c1cccc2ccccc12
95%	50	6.05	CC(N[C@@H]1CCCC[C@H]1NC(=O)c1ccc(OC(F)(F)F)cc1)c1cccc2ccccc12 (relative stereo)
22%			C[C@H](N[C@@H]1CCCC[C@H]1NC(=O)c1ccc(OC(F)(F)F)cc1)c1cccc2ccccc12
90%		5.59	C[C@@H](N[C@H]1CCCC[C@@H]1NS(=O)(=O)c1ccc(OC(F)(F)F)cc1)c1cccc2ccccc12
20%			C[C@H](N[C@H]1CCCC[C@@H]1NS(=O)(=O)c1ccc(OC(F)(F)F)cc1)c1cccc2ccccc12
95%		5.77	C[C@@H](N[C@@H]1CCCC[C@H]1NC(=O)c1ccc(OC(F)(F)F)cc1)c1cccc2ccccc12
